The text below walks through data of PubChem BioAssay AID720717 (ICCB-Longwood Screening Facility, Harvard Medical School, 2013).

Molecules are shown by their SMILES. In all, about 51,000 compounds went through this assay and about 150 (0.29%) were called active.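 How the source made its calls: active means both repeat wells score below -2 in polarization z-score versus plate sample wells, excluding overly bright wells; inactive means the rest.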 The full list was thinned out, with actives kept by preference.

The assay relates to LANA (ORF73) N-terminal peptide binding to nucleosomes, Human herpesvirus 8. The experiment in a line: inhibitors of KSHV LANA-nucleosome binding, primary screen, biochemical, fluorescence polarization, FITC-LANA1-23, chicken nucleosomes (AID 720717). As to conditions: FITC-LANA1-23 / chicken nucleosome fluorescence polarization; active compounds read low. An outline of the steps:
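Assay system: purified chicken nucleosomes with FITC-labelled LANA N-terminal peptide (1-23) / Probe or stimulus: 50 nM FITC-LANA1-23 probe / Compound dosing: pin-transferred compound, 100 nL / Times: compound with peptide–nucleosome mix 10–45 min at room temperature / Technique: fluorescence polarization, 480 nm excitation, 535 nm parallel and perpendicular emission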
(In general: Polarisation of emitted light reports the rotation of a fluorescent probe.)
Take `CN(C)CCNC(=O)c1ccc(/C=C2\SC(=S)N(C)C2=O)cc1`: the z-score was 1.24 (inactive). Turning to `Cc1ccc(-n2nc(C)c(C(=O)O)n2)cc1`, the z-score is -0.785 (inactive).

As to `Cc1c(NC(=O)c2ccc3c(c2)C(=O)N(C)C3=O)cccc1C(=O)O`, the z-score was -0.278 (inactive).

With `COc1cccc(NC(=O)c2cc(-c3cccc(OC)c3)n[nH]2)c1`, the z-score was -1.44 (inactive). For the molecule `N#Cc1c(F)cccc1NC(=O)CN1CCCCC1`, the z-score was -0.136 (inactive).

Consider `CC1=CCCC(C)(C)C1/C=C/C(C)=N/O` (configuration not stated), for which the z-score was -1.1 (inactive). The figure for `CCc1ccc2[nH]c(=O)c(CN(Cc3ccco3)C(=O)c3ccccc3)cc2c1` is 0.0145 (inactive); for `CN(C)c1ccc(-c2nnc(-c3cccnc3)o2)cc1` it is -0.139 (inactive); for `Cc1ccc(-c2nc3scc(CCNC(=O)Cc4ccccc4)n3n2)cc1` it is -0.82 (inactive). In the case of `CN(C)C(=O)CN1CCC(N2CCCCC2)CC1` it was -0.624 (inactive); in that of `COc1ccc(CNC(=O)C(NS(=O)(=O)c2cccc3nsnc23)C(C)C)cc1` (configuration not stated), -1.48 (inactive). The figure for `O=C1C=CC(=O)N1Nc1ccccc1` is 0.669 (inactive); for `CCn1cc(S(=O)(=O)Nc2cc(C)on2)cn1` it is -2.19 (active).

As for `Cc1cccc(-c2cc(C(=O)N3CCN(C(=O)c4ccco4)CC3)c3ccc(Cl)c(C)c3n2)c1`, the z-score was 0.0795 (inactive). The figure for `CCNC(=O)CC1C(=O)N(c2ccc(OC)cc2)C(=O)N1CCOC` (configuration not stated) is -0.571 (inactive); for `Cc1ccc(C(=O)N2CCCN(C)CC2)o1` it is -1.2 (inactive); for `CCCN(CCC)C(=O)Cn1ncn2c(cc3ccccc32)c1=O` it is 0.518 (inactive). In the case of `O=C(CC1OCCN(Cc2ccccc2)C1=O)Nc1ccc(F)cc1` (configuration not stated) it was 0.194 (inactive). The figure for `COC(=O)CSc1nc(-c2ccccc2)cc(C)c1C#N` is -0.143 (inactive).

On to `Nc1nc(SC23CC4CC(CC(C4)C2)C3)ns1`, for which the z-score was -1.08 (inactive). The figure for `N/C(=N\OC(=O)Nc1ccccc1)c1ccno1` is -0.0325 (inactive); for `CCOC(=O)c1c(NC(=S)N2CCN(C(=O)c3ccco3)CC2)sc2c1CCCCCC2` it is 0.494 (inactive).

Consider `O=C(CN1Cc2ccccc2C1=O)N1CC=C(c2ccccc2)CC1`, for which the z-score is -0.481 (inactive).

`COc1ccc(C(c2nnnn2C(C)(C)C)N2CCN(c3ccccc3)CC2)cc1` (configuration not stated): the z-score was -0.537 (inactive). For the molecule `CC1CCC(NC(=O)CCCn2ncn3c(cc4occc43)c2=O)CC1` (configuration not stated), the z-score is 0.64 (inactive). Take `CN(C(=O)CSc1nc(N)cc(=O)[nH]1)c1ccccc1`: the z-score was -0.19 (inactive). The figure for `C(=N\N(Cc1ccccc1)Cc1ccccc1)/c1ccco1` is -1.14 (inactive); for `O=C1NC(c2ccccc2)=NC1(Nc1ccccn1)C(F)(F)F` (configuration not stated) it is 0.245 (inactive). For `O=C(O)CN1CC(=O)Nc2ccccc21`, the z-score was 0.771 (inactive). Regarding `O=C1OC(c2ccco2)=N/C1=C1/C=C(c2cccs2)Oc2ccccc21`, the z-score was -0.0915 (inactive). On to `O=C(NCc1ccncc1)C1CCN(C(=O)c2cccc(Cl)c2)CC1`, for which the z-score is 0.832 (inactive). `NNC(=O)Cc1csc(CC(N)=O)n1`: the z-score is -1.71 (inactive). Consider `COc1ccc(C(=O)Nc2ccccc2C(=O)NCc2ccco2)cc1`, for which the z-score is 0.333 (inactive). For the molecule `O=C(COc1ccccc1)n1c(=O)oc2ccccc21`, the z-score is -1.36 (inactive).

Regarding `Cc1ccc2c(c1)-c1onc(C(=O)N3CCCCC3)c1CO2`, the z-score is -1.74 (inactive).

In the case of `Cc1cc(C)n(C(C)CC(=O)Nc2ccc(CN3CCC(C)CC3)cc2)n1` (configuration not stated), the z-score is -0.62 (inactive). In the case of `O=S1(=O)CCC(S(=O)(=O)N2CCCC2)C1` (configuration not stated) it was -0.472 (inactive); in that of `Clc1ccc(C2N=C(c3cnccn3)NN2)cc1` (configuration not stated), -2.98 (active); in that of `Cc1ccc(NC(=O)CSC2=NC(=O)CC(=O)N2)cc1`, -0.876 (inactive). On to `O=C(O)COc1ccc(CN2CCCC2)cc1`, for which the z-score was 0.199 (inactive). The figure for `O=C1c2ccccc2OCC12COC(c1ccccc1)OC2` (configuration not stated) is -1.2 (inactive); for `CCCc1cc(=O)[nH]c2c1c(C)nn2-c1cccc(F)c1` it is 1.12 (inactive); for `Cc1occc1-c1nnc2n1N=C(c1ccc(-c3cc(Cl)ccc3Cl)o1)CS2` it is -0.0445 (inactive).

Turning to `CCS(=O)(=O)N1CCCC(c2nc3c(nnn3Cc3ccc(C)cc3)c(=O)[nH]2)C1` (configuration not stated), the z-score is -1.1 (inactive). For the molecule `CCCCCn1c(=O)[nH]c2cc(C(=O)Nc3cc(OC)c(OC)c(OC)c3)ccc2c1=O`, the z-score is -0.668 (inactive). On to `S=C(Cc1ccccc1)N1CCCCC1`, for which the z-score is 0.211 (inactive). The figure for `N#CC1=C(SCC(N)=O)NC2=C(C(=O)CCC2)C1c1ccco1` (configuration not stated) is 0.283 (inactive). Regarding `C=CCNc1nc(N)sc1C#N`, the z-score was 0.79 (inactive).

As for `CC(Sc1nnc(COc2ccccc2)n1-c1ccccc1)C(=O)O` (configuration not stated), the z-score is 0.582 (inactive).

Turning to `Cc1ccc2cc(CN(CCN3CCCC3)C(=O)NC3CCCCC3)c(=O)[nH]c2c1C`, the z-score was 0.448 (inactive).

On to `COc1ccc2oc(=O)cc(-c3cc4ccccc4o3)c2c1`, for which the z-score is -0.251 (inactive).

On to `O=c1[nH]ncc2c1[nH]c1ccccc12`, for which the z-score is 0.221 (inactive). As for `CC(=O)O/N=C/c1ccc(N(C)C)cc1`, the z-score is 0.621 (inactive).

Consider `Nc1no[n+]([O-])c1C(=O)NCCO`, for which the z-score is 0.91 (inactive). `CCOC(=O)NCc1cc(C(=O)O)ccc1O`: the z-score was 0.19 (inactive). The figure for `CCN1C(=O)C2C(c3cccs3)NC(C)(C(=O)OC)C2C1=O` (configuration not stated) is -0.124 (inactive); for `Cc1ccc2c(c1)cc(CN(Cc1ccco1)C(=O)c1ccccc1)c1nnnn12` it is 0.235 (inactive); for `Cc1[nH]n(-c2ccccc2)c(=O)c1C(=O)C(F)(F)F` it is -0.607 (inactive).

As to `O=C(NCc1ccccn1)c1ccc2c(c1)CCN2S(=O)(=O)c1ccc(Cl)cc1`, the z-score is -0.107 (inactive).

As for `Cc1cccc(C)c1N1CCN(S(=O)(=O)N2CCCCC2)CC1`, the z-score was -1.66 (inactive). Consider `CCc1c(C)nc2c(OC)cccc2c1Cl`, for which the z-score is -0.847 (inactive).

`CCOC(=O)C(N)Cc1c[nH]c2ccccc12` (configuration not stated): the z-score is 0.0765 (inactive). The figure for `COc1ccc(Cn2ccc3nc4ccn(Cc5ccc(OC)cc5)c(=O)c4cc3c2=O)cc1` is 0.327 (inactive). The figure for `O=C(O)C1CCN(Cc2ccc(Cl)cc2)CC1` is -0.653 (inactive). The figure for `CCc1ccc(NS(=O)(=O)c2cnn(CC)c2)cc1` is -1.21 (inactive).

In the case of `Cn1c(=O)c2c(nc(N3CCNCC3)n2C)n(C)c1=O`, the z-score is 0.302 (inactive). On to `COCCNC(=O)N1c2ccccc2Sc2ccccc21`, for which the z-score is 0.827 (inactive). In the case of `CC(=O)Nc1ccc(NCC(O)Cn2ccc3ccccc32)cc1` (configuration not stated) it was 1.77 (inactive); in that of `CCNc1nc(N2CCOCC2)c2ccccc2n1`, 1.02 (inactive). In the case of `Nc1c2c3c(sc2nc(=O)n1Cc1ccco1)CCC3`, the z-score was 0.229 (inactive). For the molecule `CCCCn1cc(/C=N/NC(=O)c2cc3cc(OC)ccc3n2C)c2ccccc21`, the z-score is -0.47 (inactive). In the case of `O=C(Nc1ccc2nc(CN3CCCCC3)[nH]c2c1)c1cccs1` it was -0.0365 (inactive). Take `CCOC(=O)c1ccc2c(c1)sc1nc(-c3cccc(OC)c3)cn12`: the z-score is -1.21 (inactive).

As for `CN(Cc1ccccc1)c1ncnc2c1nc1n2CCCCC1`, the z-score was -0.37 (inactive). In the case of `CC(C)(C)C(=O)N(Cc1ccccc1)c1ccccn1` it was 0.774 (inactive); in that of `CCn1c(N2CCN(C(=O)Nc3ccc(Cl)c(C(F)(F)F)c3)CC2)nc2ccccc21`, -1.36 (inactive); in that of `C=C(C)Cn1nc(C)c(-c2cc(C(=O)O)[nH]n2)c1C`, -0.083 (inactive). The figure for `Cc1cccc2cnn(CC(=O)N3CCc4ccccc4C3)c12` is 0.198 (inactive). As for `CCCCC(C)C(N)=O` (configuration not stated), the z-score is -0.323 (inactive). Consider `O=C1NN=C(c2ccccc2)C1CCO` (configuration not stated), for which the z-score was -0.74 (inactive). Regarding `O=C(CNc1ccc(C(=O)O)cc1)NCc1ccc2c(c1)OCO2`, the z-score is 0.298 (inactive). For the molecule `Cn1ncc(Br)c1-c1cccc(NC(=O)COCC(=O)O)c1`, the z-score is -1.14 (inactive). The figure for `CC(Oc1ccccc1)c1ccnc2ncnn12` (configuration not stated) is 1.01 (inactive). Turning to `CCc1ccc(N2COc3ccc4c(CC)cc(=O)oc4c3C2)cc1`, the z-score is 0.115 (inactive).

Regarding `CCN1C(=Nc2ccc(O)cc2)SC/C1=C\C(=O)OC`, the z-score is 2.25 (inactive). In the case of `Cc1ccc(C(=O)CSc2nnc3[nH]c(=O)c(C)nn23)cc1`, the z-score was -1.31 (inactive). The figure for `O=C(Cn1c(=O)oc2ccccc21)NC1CCN(Cc2ccccc2)CC1` is -0.221 (inactive); for `Cc1ccc(S(=O)(=O)Nc2cccc(C(=O)N3CCCCC3)c2)cc1` it is 1.2 (inactive); for `Cc1sc(-c2cccs2)nc1O` it is -0.538 (inactive).

Consider `Cc1cc(OCCN2CCOCC2)nc(N2CCOCC2)n1`, for which the z-score is 0.348 (inactive). Regarding `CC(=O)N1c2ccccc2NC(=O)C1CC(=O)Nc1cccc(C)c1` (configuration not stated), the z-score is 2.28 (inactive). For the molecule `CCCn1c(SCC(=O)N2CCCc3ccccc32)nnc1C(C)C`, the z-score was -2.58 (inactive). In the case of `O=C1CC(NC2CCN(S(=O)(=O)c3ccc(Cl)cc3)CC2)C(=O)N1` (configuration not stated) it was 2.47 (inactive). As to `OCc1cccnc1Sc1ccccc1`, the z-score is 0.147 (inactive). In the case of `CCNC(=S)N1CCN(CCN=CC2=C(O)CC(C)(C)CC2=O)CC1` it was 0.296 (inactive). As for `Cc1cc(N2CC(C)CC(C)C2)nc2ccc(NC(=O)CCC(=O)NCc3ccco3)cc12` (configuration not stated), the z-score is -1.27 (inactive). The figure for `CN(C)c1ccc(C(=S)N2CCN(c3cccc(Cl)c3)CC2)cc1` is 0.446 (inactive); for `CCOc1ccc(/C=N/NC(=O)Cc2cc(=O)[nH][nH]2)cc1` it is -1.01 (inactive); for `O=C(Nc1ccc(Cl)cc1)c1ncoc1-c1cccs1` it is 0.41 (inactive).

For `Cc1cccc(-n2nc(C)c3c(C)cc(=O)oc32)c1`, the z-score was 0.165 (inactive). Consider `CCN(CC)C(=O)Cc1c(C(=O)O)[nH]c2ccc(Cl)cc12`, for which the z-score is 0.22 (inactive).

As to `O=C(CC1Nc2ccccc2NC1=O)Nc1ccccc1NC(=O)CC1Nc2ccccc2NC1=O` (configuration not stated), the z-score is -0.867 (inactive).
